Compound activity from PubChem.
CAL PDZ FP-1 = inhibitors of human CAL PDZ peptide binding; purified CAL PDZ, TMR-peptide fluorescence polarization, 1 h; inhibition, % at 24.9 µM; Q9HD26; 300,000 compounds, 0.92% hits;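 active = mean inhibition of at least 30% with at least half of replicates also reaching 30%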
CAL PDZ FP-2 = blocks peptide binding to human CAL PDZ domain; purified CAL PDZ, TMR-peptide fluorescence polarization, 1 h; inhibition, % at 20 µM; 330,000 compounds, 0.02% hits; Q9HD26;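 active = highest replicate inhibition of at least 40%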
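System: purified tagged CAL PDZ domain construct (CerCALP). Schedule: 1 h incubation at room temperature before polarization reading. Medium: 25 mM sodium phosphate pH 7.4, 150 mM NaCl, TCEP, IgG, Thesit. Read-out: percent inhibition from loss of millipolarization. Measured by: FP readout, S and P plane fluorescence. Probe or stimulus: fluorescent TMR peptide probe.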
Rin1-Abl PPI inh = blocks binding of human Rin1 to Abl. P00519+Q13671. TR-FRET Rin1/Abl binding, biochemical. inhibition, % at 7.35 µM. 360,000 compounds, 0.4% hits; in the data active = inhibition above about 5%, passing the limit was not always enough
ERAP1 HTS inh = blocks human ERAP1 aminopeptidase activity | inhibition, % at 10.7 µM | Q9NZ08 | AID 652197 | 340,000 compounds, 0.15% hits | recombinant ERAP1, Leu-AMC fluorescence, 60 min;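 active = mean replicate inhibition of at least 30%, or all replicates individually reaching that 30% level; inactive = mean below 30% and not every replicate reaching it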
ERp5 block = inhibitors of human ERp5. Q15084. ERp5 insulin aggregation, absorbance 650 nm, 90 min. inhibition, % at 9.99 µM. 350,000 compounds, 0.05% hits;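 active = mean replicate inhibition above about 25%, with every replicate also reaching it, limit read from the data, passing the limit was not always enough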
Target sequence (Q15084 whole entry, looked up): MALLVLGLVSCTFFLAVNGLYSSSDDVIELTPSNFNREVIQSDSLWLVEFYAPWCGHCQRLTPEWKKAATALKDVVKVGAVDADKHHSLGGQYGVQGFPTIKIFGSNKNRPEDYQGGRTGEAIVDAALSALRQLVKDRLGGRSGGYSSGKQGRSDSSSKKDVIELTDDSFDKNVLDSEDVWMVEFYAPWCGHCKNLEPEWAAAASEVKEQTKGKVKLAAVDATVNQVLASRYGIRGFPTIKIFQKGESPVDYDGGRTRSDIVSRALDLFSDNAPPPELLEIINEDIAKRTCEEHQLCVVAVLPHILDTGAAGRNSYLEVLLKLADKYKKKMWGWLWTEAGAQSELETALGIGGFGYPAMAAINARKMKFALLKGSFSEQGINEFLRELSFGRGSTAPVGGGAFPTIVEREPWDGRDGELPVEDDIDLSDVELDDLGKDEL
PDI inh = blocks human protein disulfide isomerase activity | inhibition, % at 10 µM | P07237 | 350,000 compounds, 0.052% hits | PDI insulin aggregation turbidity, A650, 90 min;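 active = mean inhibition across replicates of 30% or more, whatever share of single replicates reach that level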
Rin1 Abl conf = confirmation of inhibitors of human Rin1-Abl interaction. 1,300 compounds, 49% hits. inhibition, % at 7.35 µM. AID 602124. TR-FRET Rin1-Abl binding, purified proteins. shares compounds with Rin1-Abl PPI inh
GFP quench = quenches GFP fluorescence, counter-screen for Rin1-Abl inhibitors; shares compounds with Rin1-Abl PPI inh; inhibitors/quenchers counterscreen; inhibition, % at 6.75 µM; 1,300 compounds, 8.5% hits; AID 602125;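 note: ABL1-eGFP fusion protein alone without its partner RIN1-SBP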
GFP quench DR = quenches GFP in dose response, Rin1-Abl counter-screen; shares compounds with Rin1-Abl PPI inh; GFP fluorescence interference/quenching counterscreen; IC50, µM; 230 tested, under 10 active; AID 602182; call rule not given here;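 note: ABL1-eGFP fusion protein alone without its RIN1 binding partner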
Numbers stand for hits; – = inactive; · = not tested or not shown. An excerpt weighted towards active compounds, which were near 1.1% of everything screened. Cut-off read from the data, not from the text of the source, unless noted: active = inhibition above about 6.5%; inactive = the rest.

SMILES	CAL PDZ FP-1	CAL PDZ FP-2	Rin1-Abl PPI inh	ERAP1 HTS inh	ERp5 block	PDI inh	Rin1 Abl conf	GFP quench	others
CC12CCC(=O)CC1CCC1C2CCC2(C)C1CCC2(O)C(=O)CO (centres undefined)	–	–	–	–	–	–	·	·
Cc1ccc(S(=O)(=O)N2CCCC2CNC(=O)C(=O)NCc2ccc3c(c2)OCO3)cc1 (centres undefined)	·	·	10	–	–	–	–	–
CCC(C)NS(=O)(=O)c1ccc(S(=O)(=O)N(CC(=O)Nc2ccccc2)Cc2ccco2)cc1 (centres undefined)	–	–	4.8	·	·	–	–	–
COc1ccc(/C(N)=N/OC(=O)Cc2ccccc2[N+](=O)[O-])cc1	–	–	–	·	·	–	·	·
O=C(/C=C/c1ccc(O)c(O)c1)OC1C(O)CC(OC(=O)/C=C/c2ccc(O)c(O)c2)(C(=O)O)CC1O (centres undefined)	–	–	23.2	–	–	–	30.9	–	GFP quench DR=–
COc1ccccc1NC(=O)c1ccccc1S(=O)(=O)c1ccccc1[N+](=O)[O-]	–	–	–	–	–	–	·	·
COc1cc(CNCc2ccccc2)c(Br)cc1OC1CCCC1	–	–	8.8	–	–	–	–	–
CO[C@H]1CN(C)C(=O)c2cc(NC(=O)Cc3ccccc3)ccc2OC[C@@H](C)N(C(=O)c2ccccc2F)C[C@H]1C	·	·	·	–	–	·	·	·
CCC1CCCCN1CCCNC(=O)c1ccc2c(c1)c(C)c(C)n2CC (centres undefined)	–	–	14.8	–	–	–	–	–
[O-]C(=C(C(=S)Nc1cccc2ccccc12)[n+]1cccc(CO)c1)c1ccc(Cl)s1	–	–	13	–	–	–	–	–
CO[C@@H]1CN(C)C(=O)c2ccc(NC(=O)NC(C)C)cc2OC[C@H](C)N(Cc2ccccn2)C[C@H]1C	·	·	·	–	–	·	·	·
COc1ccc(CCC(=O)Nc2c(-c3ccc(N(C)C)cc3)[nH][nH]c2=O)cc1	·	·	32	–	–	·	40	–	GFP quench DR=–
COc1cc(OC)cc(C(=O)Oc2ccc(/C=N/Nc3nc4ccccc4s3)cc2OC)c1	·	–	–	·	·	–	·	·
C#CCO[C@@H]1C[C@H](n2cnc3c(NC(=O)c4ccccc4)ncnc32)O[C@@H]1CO	–	–	–	–	–	–	·	·
COc1ccc(CN(C)C[C@@H]2Oc3c(NC(=O)NC(C)C)cccc3C(=O)N([C@H](C)CO)C[C@@H]2C)cc1	·	·	·	–	–	·	·	·
C[C@@H]1CCCCO[C@@H](CN(C)C(=O)C2CCCCC2)[C@@H](C)CN([C@@H](C)CO)C(=O)c2cc(NC(=O)NC3CCCCC3)ccc2O1	·	·	·	–	–	·	·	·
Cc1ccc(N=C2NC(=O)C(CC(=O)NCc3ccccc3)S2)cc1C (centres undefined)	–	–	8.9	·	·	–	–	–
Cc1c2cc(O)c(=O)cc-2oc2cc(O)c(O)cc12	·	–	65	–	–	–	88	–
CC(Nc1cccc2ccccc12)C(=O)N/N=C/c1ccccn1 (centres undefined)	–	–	11.2	·	·	–	–	–
COc1ccc(NC(=O)N[C@H]2CC[C@@H](CCNS(=O)(=O)c3ccccc3F)O[C@H]2CO)cc1	·	·	·	–	–	·	·	·
Cc1ccc(S(=O)(=O)c2nnn3c2nc(N2CCOCC2)c2ccccc23)c(C)c1	–	–	45.5	–	–	–	29.7	–
N#CC(=C1Nc2ccccc2N1)S(=O)(=O)c1ccccc1	–	–	9.5	–	–	–	–	–
CC(C)NC(=O)N[C@@H]1C=C[C@@H](CC(=O)NCc2ccc(Oc3ccccc3)cc2)O[C@H]1CO	·	·	·	–	–	·	·	·
O=C(C[C@H]1CC[C@@H]2[C@H](COC[C@@H](O)CN2C(=O)c2ccncc2)O1)NCc1ccc(-c2ccccc2)cc1	·	·	·	–	–	·	·	·
COCc1cn(CC[C@@H]2CC[C@H](NC(=O)Nc3ccc4c(c3)OCO4)[C@@H](CO)O2)nn1	·	·	·	–	–	·	·	·
SMILES	CAL PDZ FP-1	CAL PDZ FP-2	Rin1-Abl PPI inh	ERAP1 HTS inh	ERp5 block	PDI inh	Rin1 Abl conf	GFP quench	others
CCOC(=O)c1c(C)n(C(=O)c2ccco2)c(=O)n1C(=O)c1ccco1	–	–	36	·	·	–	35	–	GFP quench DR=–
Cc1ccc(NC(=O)Cn2ccsc2=N)cc1S(=O)(=O)N(C)C	·	–	–	–	–	–	·	·
COc1ccc(C2=NOC(C)(c3nnc(-c4ccncc4)o3)C2)cc1 (centres undefined)	–	–	12	–	–	–	–	–
Cc1ccc(S(=O)(=O)N2CCC(C(=O)OCC(=O)NCc3cccc(Cl)c3)CC2)cc1C	–	–	–	–	·	–	·	·
O=C(NCc1ccc(F)cc1)C1CCN(S(=O)(=O)N2CCOCC2)CC1	–	–	8.4	–	–	–	–	–
O=C(Nc1nc2ccccc2n1Cc1ccc(Cl)cc1)c1ccco1	–	–	–	·	·	–	·	·
Cc1cc(C)c(S(=O)(=O)NCc2ccc3c(c2)OCO3)cc1C	–	–	–	–	–	–	·	·
c1ccc(CNc2nc(NCCc3ccncc3)c3sccc3n2)cc1	·	·	20.1	–	–	–	10.5	–
Oc1ccc(/C=N/Nc2ncnc3c2ncn3Cc2ccccc2)cc1O	–	–	12	–	–	–	11	9.1
O=C1C=CC2=C3c4cc(O)c(O)cc4CC3(O)COC2=C1O (centres undefined)	–	–	67	–	–	·	73	45
CCOc1ncccc1C(=O)OC(C)C(=O)Nc1ccc(Cl)cn1 (centres undefined)	–	–	8.2	–	–	–	–	–
CC(C)c1nc2oc3c(=O)[nH]cnc3c2c2c1CCC2	–	–	7.8	·	·	–	13	–
CC(Oc1cccc(Cl)c1)C(=O)Nc1nc(-c2ccccn2)cs1 (centres undefined)	–	–	7.1	–	–	–	–	–
COCC#Cc1cnc2c(c1)C(=O)N([C@H](C)CO)C[C@@H](C)[C@H](CN(C)C(=O)Cc1ccncc1)O2	·	·	·	–	–	·	·	·
C[C@@H]1CCCCO[C@@H](CN(C)S(=O)(=O)c2cn(C)cn2)[C@H](C)CN([C@@H](C)CO)C(=O)c2cc(NS(=O)(=O)c3ccc(F)cc3)ccc2O1	·	·	·	–	–	·	·	·
CCCNC(=O)N1[C@H](C#N)[C@H](c2ccc(C#Cc3cccc(F)c3)cc2)[C@H]1CO	·	·	·	–	–	·	·	·
O=c1cc(SCc2ccccc2)nc[nH]1	·	–	89	–	–	–	98	–	GFP quench DR=–
C[C@H](CO)N1C[C@H](C)[C@H](CN(C)C(=O)Nc2ccccc2)OCCCC[C@H](C)Oc2ccc(NC(=O)CCC(F)(F)F)cc2C1=O	·	·	·	–	–	·	·	·
